Experimental data reported in PMC11926516 (Small Methods, 2024).
Read-outs that look alike come from different tables or passages of the source.

Experiments:
HUVEC monolayers = format: cell-based, human; conditions: 0.1 h after MDS stimulation (1 mA/cm^2 for 7 min)
OVX OP rat models [1] = test: Histology of distal femurs; format: in vivo, Sprague–Dawley rats
In short: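 Female Sprague–Dawley rats, 12 weeks old, under pentobarbital anaesthesia. Bilateral ovariectomy via dorsal midline incision; sham rats had matching adipose tissue removed. Rats received PBS or PTH by different delivery methods for 4 weeks. Distal femurs were decalcified 3 weeks, paraffin-embedded and serially sectioned. Stains: H&E, Masson, TRAP kit, and IHC for Col1 (1:100), Ocn (1:200) and Ctsk (1:50). Positive cells per bone surface counted, n = 5, one-way ANOVA.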

[2] = post-SCI, cited from earlier work
[3] = test system: major organs (heart, lung, liver, kidney, spleen); format: in vivo, rats
In short: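 Major organs (heart, lung, liver, kidney, spleen) were taken at the end of the treatment experiment. They were photographed and weighed (n = 3, one-way ANOVA), then paraffin-embedded, serially sectioned and H&E-stained.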

OVX OP rat models [4] = test: Plasma bone turnover markers PINP and CTX-I by Elisa in OVX rats; format: in vivo, Sprague–Dawley rats; conditions: n = 5
[5] = stated consistent with own SCI-PTH group

## CC(=O)OCOC(=O)CN(CC(=O)OCOC(C)=O)c1ccccc1OCCOc1ccccc1N(CC(=O)OCOC(C)=O)CC(=O)OCOC(C)=O [BAPTA‐AM]
HUVEC monolayers; inhibitor 20 µM
  increase in intracellular SFs and disappearance of VE-cadherin fluorescence during the electro-stimulated phase: blocked

## C[C@@H](N)[C@H]1CC[C@H](C(=O)Nc2ccncc2)CC1 [Y27632]
HUVEC monolayers; inhibitor 15 µM
  increase in intracellular SFs and disappearance of VE-cadherin fluorescence during the electro-stimulated phase: blocked

## N.N.N.N.N.N.N.N.N.N.N.N.N.N.[Cl-].[Cl-].[Cl-].[Cl-].[Cl-].[Cl-].[O-2].[O-2].[Ru+3].[Ru+3].[Ru+4] [ruthenium red]
HUVEC monolayers; inhibitor 20 µM
  increase in intracellular SFs and disappearance of VE-cadherin fluorescence during the electro-stimulated phase: blocked

## Human parathyroid hormone (1–34) [PTH]
OVX OP rat models [1]; MDS-PTH group compared to SCI-PTH group, IHC and Trap staining, n = 5
  Ctsk+ and Trap+ osteoclasts per bone surface: dramatically fewer
OVX OP rat models [1]; MDS-PTH group compared to SCI-PTH group, OVX rats, 40 µg k^−1g once daily for one month
  new bone formation (H&E and Masson's staining): significantly promoted
OVX OP rat models [1]; MDS-PTH group compared with OVX group, IHC, n = 5
  Col+ and OCN+ osteoblasts per bone surface: more
OVX OP rat models [1]; SCI-PTH group compared with OVX group, IHC, n = 5
  Col+ and OCN+ osteoblasts per bone surface: more
OVX OP rat models [1]; SCI-PTH versus MDS-PTH groups, IHC, n = 5
  Col+ and OCN+ osteoblasts per bone surface, difference between delivery methods: no significant difference
[2]
  subcutaneous residue: approximately 20%
[2]; [5]
  elimination time: 4 h
  time to plasma Cmax: 30 min
[3]; MDS-PTH group after one month of PTH treatment, H&E
  histopathological analysis of visceral organs: no structural disruption
[3]; MDS-PTH group compared to SCI-PBS and SCI-PTH groups after one month of PTH treatment, n = 3
  appearance or weight of major organs: no significant difference
OVX OP rat models [4]; MDS-PTH group compared to OVX group
  bone formation marker PINP: increased notably
OVX OP rat models [4]; MDS-PTH group compared to SCI-PTH group
  bone resorption marker CTX-I: significantly lower
OVX OP rat models [4]; SCI-PTH group compared to OVX group
  bone formation marker PINP: increased notably
OVX OP rat models [4]; SCI-PTH versus MDS-PTH groups
  bone formation marker PINP, difference between delivery methods: no significant difference
